Results from ChEMBL document CHEMBL4043110 (Bioorg Med Chem, 2017).
Active and inactive are the calls of the source. The rule behind the calls is not given here.

How the values were obtained:
[1] = Solubility of the compound in PBS at pH 7.4; format: physicochemical
Homo sapiens = species: Homo sapiens; experiment: Selectivity index, ratio of IC50 for wild type EGFR (unknown origin) to IC50 for EGFR L858R/T790M double mutant (unknown origin)
[2] = target: T1, Epidermal growth factor receptor (Homo sapiens, UniProt P00533); experiment: Inhibition of wild-type EGFR in human LoVo cells assessed as inhibition of ERK phosphorylation at P-p44/42 residue up to 1000 nmol/L after 6 hrs by Western blot analysis; format: cell-based
Method in brief: (§1)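 The buffer was supplemented with protease inhibitor cocktail, 40 mmol/L sodium fluoride and 1 mmol/L sodium orthovanadate. Protein was quantified by BCA before immunoblotting.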

[3] = target: T1, Epidermal growth factor receptor; experiment: Inhibition of wild-type EGFR phosphorylation at Y1086 residue in human LoVo cells up to 1000 nmol/L after 6 hrs by Western blot analysis; format: cell-based; method in brief: as §1
[4] = tested on: Epidermal growth factor receptor (Homo sapiens), P00533 [UNDEFINED MUTATION]; experiment: Inhibition of EGFR exon 19 deletion mutant phosphorylation at Y1086 residue in human PC9 cells up to 1000 nmol/L after 6 hrs by Western blot analysis; format: cell-based; method in brief: as §1
[5] = tested on: Epidermal growth factor receptor (Homo sapiens), P00533 [L858R,T790M]; experiment: Inhibition of EGFR L858R/T790M mutant phosphorylation at Y1086 residue in human H1975 cells up to 1000 nmol/L after 6 hrs by Western blot analysis; format: cell-based; method in brief: as §1
BEAS-2B = experiment: Antiproliferative activity against human BEAS2B cells after 72 hrs by MTS assay; format: cell-based
[6] = target: T1, Epidermal growth factor receptor; experiment: Inhibition of wild-type EGFR (unknown origin) using Tyr 4 peptide as substrate in presence of ATP by Z-LYTE kinase assay
[7] = tested on: Epidermal growth factor receptor (Homo sapiens), P00533 [UNDEFINED MUTATION]; experiment: Inhibition of EGFR exon 19 deletion mutant in human PC9 cells assessed as inhibition of ERK phosphorylation at P-p44/42 residue up to 1000 nmol/L after 6 hrs by Western blot analysis; format: cell-based; method in brief: as §1
[8] = target: T1, Epidermal growth factor receptor; experiment: Inhibition of wild-type EGFR in human LoVo cells assessed as inhibition of AKT phosphorylation at S473 residue up to 1000 nmol/L after 6 hrs by Western blot analysis; format: cell-based; method in brief: as §1
[9] = tested on: Epidermal growth factor receptor (Homo sapiens), P00533 [L858R,T790M]; experiment: Inhibition of EGFR L858R/T790M mutant in human H1975 cells assessed as inhibition of ERK phosphorylation at P-p44/42 residue up to 1000 nmol/L after 6 hrs by Western blot analysis; format: cell-based; method in brief: as §1
[10] = tested on: Epidermal growth factor receptor (Homo sapiens), P00533 [UNDEFINED MUTATION]; experiment: Inhibition of EGFR exon 19 deletion mutant in human PC9 cells assessed as inhibition of AKT phosphorylation at S473 residue up to 1000 nmol/L after 6 hrs by Western blot analysis; format: cell-based; method in brief: as §1
PC-9 = experiment: Antiproliferative activity against human PC9 cells harboring EGFR exon 19 deletion mutant after 72 hrs by MTS assay; format: functional, cell-based; conditions: PC-9, 72 h
Method in brief: (§2)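 NCI-H460, PC9 or NCI-H1975 cells were grown in RPMI 1640 with 10% FBS at 37 °C and 5% CO2, and used at passages 3–5 from thawing. Exponentially growing cells were seeded at 7000 cells/well. After 24 h the medium was replaced with medium containing a 3-fold serial dilution of compound in DMSO, and cells were incubated 72 h at 37 °C. MTS was added for 2 h and A490 read. Samples were run in triplicate and repeated at least three times.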

NCI-H460 = experiment: Antiproliferative activity against human NCI-H460 cells after 72 hrs by MTS assay; format: functional, cell-based; conditions: NCI-H460, 72 h; method in brief: as §2
[11] = tested on: Epidermal growth factor receptor (Homo sapiens), P00533 [L858R,T790M]; experiment: Inhibition of EGFR L858R/T790M mutant in human H1975 cells assessed as inhibition of AKT phosphorylation at S473 residue up to 1000 nmol/L after 6 hrs by Western blot analysis; format: cell-based; method in brief: as §1
NCI-H1975 [12] = experiment: Antiproliferative activity against human NCI-H1975 cells harboring EGFR L858R/T790M double mutant after 72 hrs by MTS assay; format: functional, cell-based; conditions: NCI-H1975, 72 h; method in brief: as §2
[13] = target: Epidermal growth factor receptor (Homo sapiens, UniProt P00533, L858R/T790M); experiment: Inhibition of EGFR L858R/T790M mutant (unknown origin) using Tyr 4 peptide as substrate in presence of ATP by Z-LYTE kinase assay
NCI-H1975 [14] = experiment: Antitumor activity against human NCI-H1975 cells harboring L858R/T790M mutant xenografted in nude mouse at 5 mg/kg/day, ig administered once daily for 30 days measured every 2 days of dosing; format: functional, organism-based
Method in brief: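 Female nude mice (6–8 weeks) were injected subcutaneously in the right flank with NCI-H1975 cells (1 × 10^6/mouse). Once tumors reached about 150–200 mm3, mice were randomized (n = 10 per group). They were dosed intragastrically at 5 mg/kg/day for 30 consecutive days, or given vehicle DMSO/Cremophor-EL/PBS (1:1:8). Tumor length and width were measured by caliper every two days, and volume = width × width × length/2.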

Mus musculus = experiment: Toxicity in nude mouse assessed as effect on body weight at 5 mg/kg/day, ig administered once daily for 30 days; format: organism-based; conditions: in vivo, po, 720 h

T1 sequence (P00533 whole entry): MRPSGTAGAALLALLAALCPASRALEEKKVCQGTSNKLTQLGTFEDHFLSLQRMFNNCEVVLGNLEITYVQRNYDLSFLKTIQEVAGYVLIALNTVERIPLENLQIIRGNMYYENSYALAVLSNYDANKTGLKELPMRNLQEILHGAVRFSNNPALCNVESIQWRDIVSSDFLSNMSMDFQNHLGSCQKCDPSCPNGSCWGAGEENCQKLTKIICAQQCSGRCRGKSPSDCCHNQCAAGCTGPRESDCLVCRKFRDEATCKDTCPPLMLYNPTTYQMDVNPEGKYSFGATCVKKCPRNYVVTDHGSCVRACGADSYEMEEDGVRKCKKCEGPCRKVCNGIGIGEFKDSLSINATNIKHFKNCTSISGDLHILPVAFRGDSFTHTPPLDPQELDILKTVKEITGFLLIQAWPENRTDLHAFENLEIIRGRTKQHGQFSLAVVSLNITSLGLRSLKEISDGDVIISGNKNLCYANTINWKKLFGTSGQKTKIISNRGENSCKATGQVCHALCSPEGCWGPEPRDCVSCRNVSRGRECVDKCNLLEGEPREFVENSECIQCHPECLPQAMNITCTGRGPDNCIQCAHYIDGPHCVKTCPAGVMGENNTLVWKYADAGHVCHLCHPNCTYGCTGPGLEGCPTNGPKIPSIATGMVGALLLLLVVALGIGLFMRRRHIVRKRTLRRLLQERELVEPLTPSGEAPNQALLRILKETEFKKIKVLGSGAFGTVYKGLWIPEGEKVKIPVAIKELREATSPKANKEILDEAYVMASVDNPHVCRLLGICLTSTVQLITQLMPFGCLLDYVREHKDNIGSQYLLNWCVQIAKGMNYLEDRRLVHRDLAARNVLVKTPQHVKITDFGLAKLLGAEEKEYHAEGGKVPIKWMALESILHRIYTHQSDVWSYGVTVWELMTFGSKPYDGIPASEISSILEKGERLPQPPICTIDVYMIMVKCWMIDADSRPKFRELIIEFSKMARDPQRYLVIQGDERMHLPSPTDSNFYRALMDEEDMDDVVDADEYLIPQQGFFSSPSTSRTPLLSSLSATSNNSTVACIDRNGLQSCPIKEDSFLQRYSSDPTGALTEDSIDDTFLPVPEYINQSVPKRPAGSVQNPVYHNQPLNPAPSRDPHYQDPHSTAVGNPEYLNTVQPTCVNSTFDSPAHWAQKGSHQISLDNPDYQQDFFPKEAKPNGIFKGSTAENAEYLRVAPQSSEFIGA
Sequence of Epidermal growth factor receptor (Homo sapiens), P00533 [UNDEFINED MUTATION] (P00533 whole entry, looked up, stated change not applied): as the sequence (P00533 whole entry) above
Sequence of Epidermal growth factor receptor (Homo sapiens), P00533 [L858R,T790M] (P00533 whole entry T790M/L858R, looked up): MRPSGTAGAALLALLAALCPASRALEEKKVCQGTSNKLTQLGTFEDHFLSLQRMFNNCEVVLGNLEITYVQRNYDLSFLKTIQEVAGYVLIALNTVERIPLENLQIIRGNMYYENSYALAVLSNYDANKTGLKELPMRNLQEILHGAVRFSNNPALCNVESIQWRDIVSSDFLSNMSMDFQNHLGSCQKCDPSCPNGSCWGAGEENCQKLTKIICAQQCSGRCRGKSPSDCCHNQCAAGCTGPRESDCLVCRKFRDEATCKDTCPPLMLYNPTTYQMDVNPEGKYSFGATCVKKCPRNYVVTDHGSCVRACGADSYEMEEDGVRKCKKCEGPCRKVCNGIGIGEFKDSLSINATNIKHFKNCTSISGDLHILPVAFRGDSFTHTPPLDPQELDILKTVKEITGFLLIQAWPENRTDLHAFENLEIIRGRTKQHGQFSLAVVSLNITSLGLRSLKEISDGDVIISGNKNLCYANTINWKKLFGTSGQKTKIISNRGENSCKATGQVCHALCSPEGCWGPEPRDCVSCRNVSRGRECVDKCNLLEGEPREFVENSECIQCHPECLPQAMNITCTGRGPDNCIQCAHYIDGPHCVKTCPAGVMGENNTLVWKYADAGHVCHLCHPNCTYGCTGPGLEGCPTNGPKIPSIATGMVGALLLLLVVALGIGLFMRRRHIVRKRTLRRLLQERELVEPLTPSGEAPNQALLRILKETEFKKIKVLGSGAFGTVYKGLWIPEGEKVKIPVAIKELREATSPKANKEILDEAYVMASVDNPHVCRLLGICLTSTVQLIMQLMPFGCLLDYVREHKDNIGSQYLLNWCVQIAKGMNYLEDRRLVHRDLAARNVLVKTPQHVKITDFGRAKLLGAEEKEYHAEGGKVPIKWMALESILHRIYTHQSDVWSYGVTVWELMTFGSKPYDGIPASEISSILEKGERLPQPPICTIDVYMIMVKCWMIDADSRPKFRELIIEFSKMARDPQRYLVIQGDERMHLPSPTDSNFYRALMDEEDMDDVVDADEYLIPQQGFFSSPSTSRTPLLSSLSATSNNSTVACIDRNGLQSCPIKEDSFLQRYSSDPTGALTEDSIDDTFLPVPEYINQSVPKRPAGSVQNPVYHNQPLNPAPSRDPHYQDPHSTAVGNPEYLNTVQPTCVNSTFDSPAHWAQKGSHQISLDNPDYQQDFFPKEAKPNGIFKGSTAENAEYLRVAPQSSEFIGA
Sequence of Epidermal growth factor receptor (Homo sapiens, UniProt P00533, L858R/T790M) (P00533 25-1210 T790M/L858R limits assumed): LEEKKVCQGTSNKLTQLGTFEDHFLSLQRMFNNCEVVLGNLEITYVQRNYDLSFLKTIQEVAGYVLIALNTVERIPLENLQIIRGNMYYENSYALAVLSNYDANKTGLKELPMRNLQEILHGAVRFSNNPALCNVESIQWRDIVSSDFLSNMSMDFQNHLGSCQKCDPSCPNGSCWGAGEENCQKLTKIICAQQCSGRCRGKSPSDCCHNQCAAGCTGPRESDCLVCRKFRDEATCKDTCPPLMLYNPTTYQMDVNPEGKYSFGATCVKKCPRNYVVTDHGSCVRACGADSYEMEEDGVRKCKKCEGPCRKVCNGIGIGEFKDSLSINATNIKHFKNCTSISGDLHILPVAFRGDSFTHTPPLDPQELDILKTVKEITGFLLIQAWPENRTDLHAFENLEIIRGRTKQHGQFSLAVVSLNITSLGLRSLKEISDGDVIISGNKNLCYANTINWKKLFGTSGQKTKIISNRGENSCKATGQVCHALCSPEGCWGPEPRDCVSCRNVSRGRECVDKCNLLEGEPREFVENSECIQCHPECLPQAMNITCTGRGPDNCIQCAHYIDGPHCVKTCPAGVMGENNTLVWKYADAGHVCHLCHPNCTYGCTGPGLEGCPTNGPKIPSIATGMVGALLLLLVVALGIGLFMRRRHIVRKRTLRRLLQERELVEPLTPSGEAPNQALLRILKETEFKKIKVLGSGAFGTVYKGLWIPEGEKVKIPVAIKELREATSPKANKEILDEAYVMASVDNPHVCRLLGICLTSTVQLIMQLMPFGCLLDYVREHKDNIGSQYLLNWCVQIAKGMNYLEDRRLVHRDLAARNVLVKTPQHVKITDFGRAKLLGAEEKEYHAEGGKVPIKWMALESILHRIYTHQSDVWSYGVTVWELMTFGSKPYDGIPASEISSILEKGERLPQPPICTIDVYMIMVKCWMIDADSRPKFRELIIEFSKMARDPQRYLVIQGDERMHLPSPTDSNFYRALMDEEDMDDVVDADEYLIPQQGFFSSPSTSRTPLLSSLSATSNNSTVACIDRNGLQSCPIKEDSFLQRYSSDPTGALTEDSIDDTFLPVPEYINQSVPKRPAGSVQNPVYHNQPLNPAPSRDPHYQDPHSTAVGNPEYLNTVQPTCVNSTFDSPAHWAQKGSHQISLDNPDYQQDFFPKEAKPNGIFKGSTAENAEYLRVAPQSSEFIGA

| solubility [1] [mg/mL] | inhibition (INH) [2] | inhibition (INH) [3] | inhibition [4] | inhibition [5] | IC50 [6] [µM] | inhibition [7] | inhibition (INH) [8] | inhibition [9] | inhibition [10] | IC50 (PC-9) [µM] | IC50 (NCI-H460) [µM] | inhibition [11] | IC50 (NCI-H1975 [12]) [µM] | IC50 [13] [µM] | SMILES | Ratio IC50 (Homo sapiens) | IC50 (BEAS-2B) [µM] | Activity (NCI-H1975 [14]) | Activity (Mus musculus) |
| --- | --- | --- | --- | --- | --- | --- | --- | --- | --- | --- | --- | --- | --- | --- | --- | --- | --- | --- | --- |
| < 0.1 | Not Active | Not Active | Active | Active | 0.175 | Active | Not Active | Active | Active | 0.0205 | 0.875 | Active | 0.0329 | 0.006 | C=CC(=O)Nc1cc(Nc2nccc(-c3cn(C)c4c(F)cccc34)n2)c(OC)cc1N(C)CCN(C)C | 29.2 | 15.6 |  |  |
| > 10 | Not Active | Not Active | Active | Active | 0.595 | Active | Not Active | Active | Active | 0.0467 | 1.14 | Active | 0.0899 | 0.0178 | C=CC(=O)Nc1cc(Nc2nccc(-c3cn(C)c4c(F)cccc34)n2)c(OC)cc1N(C)CC[N+](C)(C)[O-] | 33.4 | 28.4 |  |  |

Further lines, the compound ahead of its results:

| SMILES | solubility [1] [mg/mL] | inhibition (INH) [2] | inhibition (INH) [3] | inhibition [4] | inhibition [5] | IC50 [6] [µM] | inhibition [7] | inhibition (INH) [8] | inhibition [9] | inhibition [10] | IC50 (PC-9) [µM] | IC50 (NCI-H460) [µM] | inhibition [11] | IC50 (NCI-H1975 [12]) [µM] | IC50 [13] [µM] | Ratio IC50 (Homo sapiens) | IC50 (BEAS-2B) [µM] | Activity (NCI-H1975 [14]) | Activity (Mus musculus) |
| --- | --- | --- | --- | --- | --- | --- | --- | --- | --- | --- | --- | --- | --- | --- | --- | --- | --- | --- | --- |
| C=CC(=O)Nc1cc(Nc2nccc(-c3cn(C)c4ccccc34)n2)c(OC)cc1N(C)CCN(C)C [OSIMERTINIB] | < 0.1 |  |  |  |  |  |  |  |  |  | […] | 0.416 |  | […] |  |  | 14.9 |  |  |
| C=CC(=O)Nc1cc(Nc2nccc(-c3cn(C)c4ccccc34)n2)c(OC)cc1N(C)CC[N+](C)(C)[O-] | > 10 | Not Active | Not Active | Active | Active | 0.318 | Active | Not Active | Active | Active | 0.0161 | 0.611 | Active | 0.0174 | 0.0064 | 49.9 | 15.1 | Active | Non-Toxic |
| C=CC(=O)Nc1cc(Nc2nccc(-c3cn(C)c4ccc(F)cc34)n2)c(OC)cc1N(C)CC[N+](C)(C)[O-] | < 0.1 | Not Active | Not Active | Active | Active | 0.357 | Active | Not Active | Active | Active | 0.0262 | 0.893 | Active | 0.0456 | 0.0102 | 35 | 15.7 |  |  |
| C=CC(=O)Nc1cc(Nc2nccc(-c3cn(C)c4ccc(F)cc34)n2)c(OC)cc1N(C)CCN(C)C | < 0.1 | Not Active | Not Active | Active | Active | 0.166 | Active | Not Active | Active | Active | 0.0081 | 0.429 | Active | 0.0153 | 0.0049 | 34.3 | 7.9 |  |  |
